Screening results from PubChem BioAssay.
Hits are enriched below; roughly 1.3% of the tested compounds scored in any of these assays.
NR2E3 ag-1: activates human photoreceptor nuclear receptor NR2E3. Q9Y5X4. GST-NR2E3/biotin-RetCOR TR-FRET, 1536-well. inhibition of corepressor binding, % at 4.78 µM. hit rate 0.12% among 320,000;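 active = percent inhibition above the cutoff of mean plus 3 SD of all tested compounds, set per screening campaign, cut at about 20% in these data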
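system = GST-tagged NR2E3 plus biotinylated RetCOR corepressor | input = 1.35 nM GST-NR2E3 | also added = 7 nM biotin-RetCOR | schedule = 5 h incubation at 4 °C | measured by = TR-FRET with europium anti-GST and streptavidin-D2, 340 nm excitation | read-out = percent loss of FRET ratio relative to control wells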
EP2 mod: modulators of human EP2 prostaglandin E2 receptor. EP2-expressing cells, cAMP HTRF FRET, PGE2 co-stimulation. hit rate 0.83% among 260,000. induction, % at 25 µM;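 active = compounds whose cAMP rise, as percent of the full-agonist control response, exceeds 60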;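 also: rat C6 glioma line stably carrying human EP2 under a CMV promoter; the protocol text gives 20 µM as final concentration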
NR2E3 ag-2: agonists of human NR2E3 nuclear receptor. Q9Y5X4. CHO-S Gal4-NCOR/VP16-NR2E3 two-hybrid, luciferase. inhibition of corepressor binding, % at 3.98 µM. hit rate 0.35% among 360,000. AID 602229;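 active = inhibition above the mean of all tested compounds plus 3 SD, cut at about 70% in these data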;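 also: higher means lower luciferase signal from less NR2E3 corepressor binding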
EP2 antag: EP2 receptor (human) inhibition | P43116 | C6 glioma cells expressing human EP2, cAMP TR-FRET; cells stimulated with saturating PGE2 | inhibition, % at 25 µM | hit rate 0.52% among 260,000;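 active = percent inhibition above 40 after rounding to a whole number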;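 also: rat C6 glioma host cells with rolipram phosphodiesterase inhibitor present; the protocol text gives 20 µM as final concentration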
Furin inhibitor: inhibitors of human furin | AID 463115 | P09958 | inhibition, % at 20 µM or 30 µM | purified furin, fluorogenic substrate cleavage | hit rate 0.061% among 220,000; in the data active = inhibition above about 25%
Target sequence (P09958 108-714 limits assumed): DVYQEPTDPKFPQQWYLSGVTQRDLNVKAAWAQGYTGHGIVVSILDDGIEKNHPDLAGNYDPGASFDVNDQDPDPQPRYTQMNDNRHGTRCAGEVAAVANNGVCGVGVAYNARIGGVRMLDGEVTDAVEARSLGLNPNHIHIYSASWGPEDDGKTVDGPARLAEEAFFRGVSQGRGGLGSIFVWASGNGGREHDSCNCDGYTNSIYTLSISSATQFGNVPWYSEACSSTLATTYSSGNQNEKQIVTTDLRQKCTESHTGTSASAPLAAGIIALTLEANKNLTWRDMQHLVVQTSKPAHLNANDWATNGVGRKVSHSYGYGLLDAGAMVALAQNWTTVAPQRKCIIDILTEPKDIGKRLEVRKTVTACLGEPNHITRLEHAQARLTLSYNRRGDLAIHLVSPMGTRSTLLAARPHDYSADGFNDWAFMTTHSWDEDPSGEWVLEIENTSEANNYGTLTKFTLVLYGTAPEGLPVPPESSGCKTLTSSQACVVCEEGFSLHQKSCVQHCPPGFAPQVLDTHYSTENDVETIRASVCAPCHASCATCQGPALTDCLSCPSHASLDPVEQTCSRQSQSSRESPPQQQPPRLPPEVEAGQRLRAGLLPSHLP
GASC-1 inh: blocks human GASC-1 demethylase activity; GST-JMJD2C(1-420) H3K9me3 demethylation, DELFIA europium; inhibition, % at 2.35 µM; hit rate 0.069% among 330,000;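 active = more than half of a compound's replicate wells show inhibition beyond 50%, single wells judged on their own value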;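 also: signal counts dimethyl H3K9 product captured on neutravidin plate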
Hits are given with their value; ! = repeats disagree.

Screening CCOc1ccccc1-c1nc2cnccn2c1NC(C)(C)C returned EP2 mod inactive and EP2 antag inactive.
For Cc1ccc(-c2nc3ccccc3o2)cc1NC(=O)CCCl the results were EP2 mod inactive and EP2 antag inactive.
O=S(=O)(Nc1cccnc1)c1ccccc1 was read as NR2E3 ag-1 inactive, EP2 mod inactive, NR2E3 ag-2 inactive, EP2 antag inactive, Furin inhibitor inactive and GASC-1 inh inactive.
For CC1=NC(=O)C(N=O)N1c1ccccc1 (stereo unspecified) the results were EP2 mod inactive and EP2 antag 51.
For CCOC(=O)Nc1cc(C)c(Cl)cc1OC the results were NR2E3 ag-1 inactive, EP2 mod inactive, NR2E3 ag-2 inactive, EP2 antag inactive, Furin inhibitor inactive and GASC-1 inh 51.
For OCCNc1ncnc2c1ncn2[C@H]1CN(Cc2ccc(-c3ccccc3)cc2)C[C@@H](CO)O1 the results were NR2E3 ag-2 inactive.
For C=CCn1c(SCC(=O)Nc2cccc(C)c2C)nnc1-c1ccncc1 the results were EP2 mod inactive and EP2 antag inactive.
Screening CC(=O)CSc1ncnc2c1oc1ccccc12 returned NR2E3 ag-1 inactive, EP2 mod 62, NR2E3 ag-2 inactive, EP2 antag inactive, Furin inhibitor inactive and GASC-1 inh inactive.
Screening CS[C@@]12C(=O)C[C@@]3(C)[C@@H](CC[C@@]3(O)C(=O)CO)[C@H]1CCC1=CC(=O)CC[C@]12C returned EP2 mod inactive and EP2 antag 51.
For CCOC(=O)COc1ccc(C2Oc3c(cccc3OC)C=C2[N+](=O)[O-])cc1 (stereo unspecified) the results were EP2 mod inactive and EP2 antag 53.
For CC(C)NC(=O)Cn1cnc2c(cnn2-c2ccccc2Cl)c1=O the results were EP2 mod inactive and EP2 antag inactive.
Screening COc1ccc(-n2nnnc2SCC(=O)N(C2CCCCC2)C2CCCCC2)cc1OC returned EP2 mod 69 and EP2 antag inactive.
CCSc1ccccc1C(=O)Nc1nncs1 was read as NR2E3 ag-1 inactive, EP2 mod inactive, NR2E3 ag-2 inactive, EP2 antag inactive, Furin inhibitor 27 and GASC-1 inh inactive.
For c1ccc2c(c1)OCC(c1csc3ncnc(N4CCOCC4)c13)O2 (stereo unspecified) the results were NR2E3 ag-1 inactive, EP2 mod inactive, NR2E3 ag-2 inactive, EP2 antag inactive, Furin inhibitor inactive and GASC-1 inh inactive.
For O=C(CSc1nnc(-c2ccccc2Cl)o1)Oc1ccc(Br)cc1 the results were NR2E3 ag-1 inactive, EP2 mod inactive, NR2E3 ag-2 inactive, EP2 antag 47!, Furin inhibitor inactive and GASC-1 inh inactive.
For C[C@@H]1CC2C3CCC4=CC(=O)C=C[C@]4(C)[C@@]3(F)[C@@H](O)C[C@]2(C)[C@@]1(O)C(=O)COP(=O)(O)O (stereo partly specified) the results were EP2 mod inactive and EP2 antag inactive.
Screening O=C1C(N2CCOCC2)=C(n2nnc3ccccc32)C(=O)c2ccccc21 returned NR2E3 ag-1 inactive, EP2 mod inactive, NR2E3 ag-2 inactive, EP2 antag 40, Furin inhibitor inactive and GASC-1 inh inactive.
Screening CCOC(=O)c1c(-c2ccc(OCC)cc2)csc1NC(=O)CC returned EP2 mod 67 and EP2 antag inactive.
`COc1ccc(OCCCC(=O)Nc2cccc(C(C)=O)c2)cc1` gave NR2E3 ag-1 inactive, EP2 mod inactive, NR2E3 ag-2 inactive, EP2 antag 51, Furin inhibitor inactive and GASC-1 inh inactive.
For Cc1ccc(CN(Cc2cc3cc4c(cc3[nH]c2=O)OCO4)Cc2nnnn2C(C)(C)C)cc1 the results were EP2 mod inactive and EP2 antag inactive.
COc1cc(S(=O)(=O)N(Cc2ccc(C)cc2)Cc2ccco2)ccc1-n1cnnn1 was read as NR2E3 ag-1 inactive, EP2 mod inactive, NR2E3 ag-2 inactive, EP2 antag inactive, Furin inhibitor inactive and GASC-1 inh inactive.
Screening CCOC(=O)C1CCN(C(=O)c2cccc(Cl)c2)CC1 returned NR2E3 ag-1 inactive, EP2 mod inactive, NR2E3 ag-2 inactive, EP2 antag inactive, Furin inhibitor inactive and GASC-1 inh inactive.
COc1ccc(C(=O)CSc2nnc(-c3ccc(OC)c(OC)c3)o2)cc1 was read as EP2 mod inactive and EP2 antag 59.
`NS(=O)(=O)c1ccc(N=Nc2c(O)c(C(=O)O)cc3ccccc23)cc1` gave NR2E3 ag-1 inactive, EP2 mod inactive, NR2E3 ag-2 inactive, EP2 antag 50!, Furin inhibitor inactive and GASC-1 inh inactive.
For CS(=O)(=O)N1CCN(c2ccc3c(c2)C(=O)c2ccccc2C3=O)CC1 the results were EP2 mod inactive and EP2 antag inactive.
For Cc1nn(C)cc1C(=O)N1CCC2(CC1)NC(=O)c1ccccc1O2 the results were EP2 mod inactive and EP2 antag inactive.
Screening O=C(O)c1cccc(N/N=C/C2=C(Cl)c3cc(Cl)ccc3SC2)c1 returned EP2 mod 63, NR2E3 ag-2 inactive, EP2 antag inactive, Furin inhibitor inactive and GASC-1 inh inactive.
For O=C(CSc1nnc(-c2ccco2)o1)Nc1ccc(Cl)cn1 the results were EP2 mod inactive and EP2 antag inactive.
For C[C@H]1CN(CCc2ccccc2)C(=O)[C@@H]1CC(=O)NCc1ccccc1 the results were NR2E3 ag-1 inactive, NR2E3 ag-2 inactive and GASC-1 inh 61.
For Cc1ccc(C(=O)Nc2cc(Cl)ccc2N2CCCCC2)s1 the results were NR2E3 ag-1 inactive, EP2 mod 62, NR2E3 ag-2 inactive, EP2 antag inactive, Furin inhibitor inactive and GASC-1 inh inactive.
`c1ccc(Nc2ncnc3ccccc23)cc1` gave EP2 mod inactive and EP2 antag inactive.
For CCOc1ccc(-c2[nH]nc3c2C(c2cc(OC)c(OC)c(OC)c2)C(C#N)=C(N)O3)cc1 (stereo unspecified) the results were EP2 mod inactive and EP2 antag inactive.
Cn1c(COc2ccccc2)nnc1SCC(=O)N(C1CCCCC1)C1CCCCC1 was read as EP2 mod 74 and EP2 antag inactive.
CC1(C)CC(=O)C2=C(C1)OC(N)=C([N+](=O)[O-])C2c1ccc(F)cc1 (stereo unspecified) was read as NR2E3 ag-1 inactive, EP2 mod inactive, NR2E3 ag-2 inactive, EP2 antag inactive, Furin inhibitor inactive and GASC-1 inh inactive.
`O=C(CN1CCN(C(=O)c2ccco2)CC1)Nc1nnc(-c2ccccc2)s1` gave EP2 mod inactive and EP2 antag inactive.
`COc1cc(O)c2c(O)c3c(c4c2c1[C@]1(C4)C(C)=CCCC1(C)C)[C@H](O)[C@@]1(O)CC(=O)C(C(N)=O)=C(O)[C@]1(O)C3=O` gave EP2 mod inactive and EP2 antag 51.
Screening Cc1ccc2c(c1)c1nc(C)sc1n2C returned EP2 mod inactive and EP2 antag inactive.
